Source: ChEMBL document CHEMBL4266027, “Cyanobufalins: Cardioactive Toxins from Cyanobacterial Blooms” (J Nat Prod, 2018)

Key:
Cardiac muscle cell [1] = assay: Toxicity in human inducible pluripotent stem cell derived cardiomyocytes assessed as increase in beating amplitude at >40 nM; format: cell-based
How it was run: (§1)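 Cor.4U hiPSC-derived cardiomyocytes grown to stable beating cultures, then monitored by impedance in RTCA Cardio plates with 20 s recordings. Compounds tested as a dilution series from 0.32 nM to 5 μM, dosed twice 24 h apart, followed over 48 h. Beating amplitude is taken from each negative peak to the next positive peak and reported as percent change.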

BXPC-3 = assay: Cytotoxicity against human BxPC3 cells assessed as decrease in cell viability after 72 hrs by MTS assay; format: functional, cell-based; conditions: BXPC-3, 72 h
How it was run: (§2)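 Cell proliferation assay using the MTS reagent. Compounds were tested as a dilution series, and EC50 values were derived from the concentration–response data.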

SK-OV-3 = assay: Cytotoxicity against human SKOV3 cells assessed as decrease in cell viability after 72 hrs by MTS assay; format: functional, cell-based; conditions: SK-OV-3, 72 h; how it was run: as §2
Cardiac muscle cell [2] = assay: Toxicity in human inducible pluripotent stem cell derived cardiomyocytes assessed as change in beating amplitude at 0.32 nM after 8 mins; format: cell-based; conditions: 0.00032 µM
How it was run: (§3)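 Human iPSC-derived cardiomyocytes (Cor.4U) were grown to stable beating cultures and monitored by impedance in real time with 20 s recordings. Compounds were given as a dilution series from 0.32 nM to 5 μM, dosed twice 24 h apart, with monitoring over 48 h. Beating amplitude was taken from each negative peak to the following positive peak and reported as % change.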

Cardiac muscle cell [3] = assay: Toxicity in human inducible pluripotent stem cell derived cardiomyocytes assessed as change in beating amplitude at 8 nM after 48 hrs; format: cell-based; conditions: 0.008 µM; how it was run: as §1
Cardiac muscle cell [4] = assay: Toxicity in human inducible pluripotent stem cell derived cardiomyocytes assessed as change in beating amplitude at 8 nM after 66 mins; format: cell-based; conditions: 1.1 h, 0.008 µM; how it was run: as §1
Cardiac muscle cell [5] = assay: Toxicity in human inducible pluripotent stem cell derived cardiomyocytes assessed as change in beating amplitude at 0.32 nM after 36 hrs; format: cell-based; conditions: 0.00032 µM; how it was run: as §3
MES-SA = assay: Cytotoxicity against human MESSA cells assessed as decrease in cell viability after 72 hrs by MTS assay; format: functional, cell-based; how it was run: as §2
Cardiac muscle cell [6] = assay: Toxicity in human inducible pluripotent stem cell derived cardiomyocytes assessed as change in beating amplitude at 0.32 nM after 12 hrs; format: cell-based; conditions: 0.00032 µM; how it was run: as §3
HUVEC = assay: Cytotoxicity against human HUVEC cells assessed as decrease in cell viability after 72 hrs by MTS assay; format: cell-based; how it was run: as §2
Cardiac muscle cell [7] = assay: Toxicity in human inducible pluripotent stem cell derived cardiomyocytes assessed as change in beating amplitude at 1.6 nM after 24 hrs; format: cell-based; conditions: 0.0016 µM; how it was run: as §3
MES-SA/Dx5 = assay: Cytotoxicity against human MES-SA/Dx5 cells assessed as decrease in cell viability after 72 hrs by MTS assay; format: functional, cell-based; conditions: MES-SA/Dx5, 72 h; how it was run: as §2
MCF7 = assay: Cytotoxicity against human MCF7 cells assessed as decrease in cell viability after 72 hrs by MTS assay; format: functional, cell-based; conditions: MCF7, 72 h; how it was run: as §2
HepG2 = assay: Cytotoxicity against human HepG2 cells assessed as decrease in cell viability after 72 hrs by MTS assay; format: functional, cell-based; conditions: HepG2, 72 h; how it was run: as §2
Cardiac muscle cell [8] = assay: Toxicity in human inducible pluripotent stem cell derived cardiomyocytes assessed as change in beating amplitude at 1.6 nM after 66 mins; format: cell-based; conditions: 1.1 h, 0.0016 µM; how it was run: as §3
U-87 MG = assay: Cytotoxicity against human U87MG cells assessed as decrease in cell viability after 72 hrs by MTS assay; format: functional, cell-based, U-87MG ATCC; how it was run: as §2
HCT-116 = assay: Cytotoxicity against human HCT116 cells assessed as decrease in cell viability after 72 hrs by MTS assay; format: functional, cell-based; conditions: HCT-116, 72 h; how it was run: as §2
Cardiac muscle cell [9] = assay: Toxicity in human inducible pluripotent stem cell derived cardiomyocytes assessed as change in beating amplitude at 8 nM after 33 mins; format: cell-based; conditions: 0.55 h, 0.008 µM; how it was run: as §3
Cardiac muscle cell [10] = assay: Toxicity in human inducible pluripotent stem cell derived cardiomyocytes assessed as change in beating amplitude at 40 nM after 66 mins; format: cell-based; conditions: 1.1 h, 0.04 µM; how it was run: as §3
Cardiac muscle cell [11] = assay: Toxicity in human inducible pluripotent stem cell derived cardiomyocytes assessed as change in beating amplitude at 0.32 nM after 66 mins; format: cell-based; conditions: 1.1 h, 0.00032 µM; how it was run: as §3
Cardiac muscle cell [12] = assay: Toxicity in human inducible pluripotent stem cell derived cardiomyocytes assessed as change in beating amplitude at 1.6 nM after 12 hrs; format: cell-based; conditions: 0.0016 µM; how it was run: as §3
Cardiac muscle cell [13] = assay: Toxicity in human inducible pluripotent stem cell derived cardiomyocytes assessed as change in beating amplitude at 0.32 nM after 4 hrs; format: cell-based; conditions: 0.00032 µM; how it was run: as §3
Cardiac muscle cell [14] = assay: Toxicity in human inducible pluripotent stem cell derived cardiomyocytes assessed as change in beating amplitude at 8 nM after 36 hrs; format: cell-based; conditions: 0.008 µM; how it was run: as §1
Cardiac muscle cell [15] = assay: Toxicity in human inducible pluripotent stem cell derived cardiomyocytes assessed as change in beating amplitude at 8 nM after 24 hrs; format: cell-based; conditions: 0.008 µM; how it was run: as §3
Cardiac muscle cell [16] = assay: Toxicity in human inducible pluripotent stem cell derived cardiomyocytes assessed as change in beating amplitude at 1.6 nM after 33 mins; format: cell-based; conditions: 0.55 h, 0.0016 µM; how it was run: as §3
786-0 = assay: Cytotoxicity against human 786-O cells assessed as decrease in cell viability after 72 hrs by MTS assay; format: functional, cell-based; conditions: 786-0, 72 h; how it was run: as §2
NCI-H1975 = assay: Cytotoxicity against human NCI-H1975 cells assessed as decrease in cell viability after 72 hrs by MTS assay; format: functional, cell-based; conditions: NCI-H1975, 72 h; how it was run: as §2
Cardiac muscle cell [17] = assay: Toxicity in human inducible pluripotent stem cell derived cardiomyocytes assessed as change in beating amplitude at 40 nM after 33 mins; format: cell-based; conditions: 0.55 h, 0.04 µM; how it was run: as §3
Cardiac muscle cell [18] = assay: Toxicity in human inducible pluripotent stem cell derived cardiomyocytes assessed as change in beating amplitude at 40 nM after 8 mins; format: cell-based; conditions: 0.04 µM; how it was run: as §3
CCRF S-180 = assay: Cytotoxicity against mouse S180 cells assessed as decrease in cell viability after 72 hrs by MTS assay; format: functional, cell-based; conditions: CCRF S-180, 72 h; how it was run: as §2
Cardiac muscle cell [19] = assay: Toxicity in human inducible pluripotent stem cell derived cardiomyocytes assessed as change in beating amplitude at 8 nM after 4 hrs; format: cell-based; conditions: 0.008 µM; how it was run: as §1
Cardiac muscle cell [20] = assay: Toxicity in human inducible pluripotent stem cell derived cardiomyocytes assessed as change in beating amplitude at 1.6 nM after 36 hrs; format: cell-based; conditions: 0.0016 µM; how it was run: as §3
Cardiac muscle cell [21] = assay: Toxicity in human inducible pluripotent stem cell derived cardiomyocytes assessed as change in beating amplitude at 0.32 nM after 33 mins; format: cell-based; conditions: 0.55 h, 0.00032 µM; how it was run: as §3
Cardiac muscle cell [22] = assay: Toxicity in human inducible pluripotent stem cell derived cardiomyocytes assessed as change in beating amplitude at 1.6 nM after 4 hrs; format: cell-based; conditions: 0.0016 µM; how it was run: as §3
Cardiac muscle cell [23] = assay: Toxicity in human inducible pluripotent stem cell derived cardiomyocytes assessed as change in beating amplitude at 8 nM after 12 hrs; format: cell-based; conditions: 0.008 µM; how it was run: as §3
Cardiac muscle cell [24] = assay: Toxicity in human inducible pluripotent stem cell derived cardiomyocytes assessed as change in beating amplitude at 40 nM after 48 hrs; format: cell-based; conditions: 0.04 µM; how it was run: as §3
Cardiac muscle cell [25] = assay: Toxicity in human inducible pluripotent stem cell derived cardiomyocytes assessed as change in beating amplitude at 1.6 nM after 48 hrs; format: cell-based; conditions: 0.0016 µM; how it was run: as §3
Cardiac muscle cell [26] = assay: Toxicity in human inducible pluripotent stem cell derived cardiomyocytes assessed as change in beating amplitude at 0.32 nM after 48 hrs; format: cell-based; conditions: 0.00032 µM; how it was run: as §3
Cardiac muscle cell [27] = assay: Toxicity in human inducible pluripotent stem cell derived cardiomyocytes assessed as change in beating amplitude at 8 nM after 8 mins; format: cell-based; conditions: 0.008 µM; how it was run: as §1
Cardiac muscle cell [28] = assay: Toxicity in human inducible pluripotent stem cell derived cardiomyocytes assessed as change in beating amplitude at 0.32 nM after 24 hrs; format: cell-based; conditions: 0.00032 µM; how it was run: as §3
Cardiac muscle cell [29] = assay: Toxicity in human inducible pluripotent stem cell derived cardiomyocytes assessed as change in beating amplitude at 1.6 nM after 8 mins; format: cell-based; conditions: 0.0016 µM; how it was run: as §3

In the case of `C[C@]12CC[C@H](O)C[C@H]1CC[C@@H]1[C@@H]2CC[C@]2(C)[C@@H](c3ccc(=O)oc3)CC[C@]12O` [BUFALIN], the Activity (Cardiac muscle cell [1]) is reported as “Toxic”, the EC50 (BXPC-3) is reported as 11 nM and the EC50 (SK-OV-3) is reported as 10 nM. The Activity (Cardiac muscle cell [2]) was -3%, the Activity (Cardiac muscle cell [3]) was -32% and the Activity (Cardiac muscle cell [4]) was 10%. The Activity (Cardiac muscle cell [5]) was 62%, the EC50 (MES-SA) was 28 nM and the Activity (Cardiac muscle cell [6]) was 17%. It also gave an EC50 (HUVEC) of 12 nM, an Activity (Cardiac muscle cell [7]) of 4.3% and an EC50 (MES-SA/Dx5) of 18 nM. For the same compound, the EC50 (MCF7) was 42 nM, the EC50 (HepG2) was 35 nM and the Activity (Cardiac muscle cell [8]) was -2.7%. The EC50 (U-87 MG) was 14 nM, the EC50 (HCT-116) was 11 nM and the Activity (Cardiac muscle cell [9]) was 3.1%. The Activity (Cardiac muscle cell [10]) was -62%, the Activity (Cardiac muscle cell [11]) was -4.4% and the Activity (Cardiac muscle cell [12]) was 8.9%. The Activity (Cardiac muscle cell [13]) was 12%, the Activity (Cardiac muscle cell [14]) was 7.6% and the Activity (Cardiac muscle cell [15]) was -22%. For the same compound, the Activity (Cardiac muscle cell [16]) was -0.6%, the EC50 (786-0) was 7.5 nM and the EC50 (NCI-H1975) was 13 nM. The Activity (Cardiac muscle cell [17]) was 21%, the Activity (Cardiac muscle cell [18]) was 8.5% and the EC50 (CCRF S-180) was > 20000 nM. For the same compound, the Activity (Cardiac muscle cell [19]) was 34%, the Activity (Cardiac muscle cell [20]) was -2.9% and the Activity (Cardiac muscle cell [21]) was -2%. The Activity (Cardiac muscle cell [22]) was 11%, the Activity (Cardiac muscle cell [23]) was 35% and the Activity (Cardiac muscle cell [24]) was -84.3%. For the same compound, the Activity (Cardiac muscle cell [25]) was -10%, the Activity (Cardiac muscle cell [26]) was 42% and the Activity (Cardiac muscle cell [27]) was 2.8%. The Activity (Cardiac muscle cell [28]) was 32% and the Activity (Cardiac muscle cell [29]) was 1.8%.
